Consider 46 molecules from ChEMBL document CHEMBL1124233, “Clofazimine analogues active against a clofazimine-resistant organism” (J Med Chem, 1988).

The structures appear in SMILES notation.

What all share (assay type): functional, organism-based
The subject of assay [1] is Mycolicibacterium smegmatis. Kind of assay: 100% inhibition of growth of clofazimine resistant Mycobacterium smegmatis 607 strain in vitro. An outline of the steps:
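Strain: 20× step-up clofazimine-resistant mutant of M. smegmatis ATCC607. 10^5 viable cells inoculated into modified Kirchner's medium with 0.5% Tween 80. Drugs were added in DMSO (2% final in all tubes). Roller tubes were incubated at 37 °C for 72 h. Growth was read as optical transmission in a spectrophotometer.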

The test system of assay [2] is Mycolicibacterium smegmatis. Kind of assay: Concentration for 100% inhibition of growth of dapsone sensitive Mycobacterium smegmatis 607 strain in vitro. An outline of the steps: (§1)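 M. smegmatis ATCC607-derived strains (one of three used, including a dapsone-sensitive one) were grown in modified Kirchner's medium with 0.5% Tween 80, inoculated with 10^5 viable cells. Drugs were added in DMSO (2% final). Roller tubes were incubated at 37 °C for 72 h. Growth was read as spectrophotometric transmission.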

In assay [3] the test system is Mycolicibacterium smegmatis. Kind of assay: 100% inhibition of growth of rifampicin resistant Mycobacterium smegmatis 607 strain in vitro. In outline:
as §1

As for `Cc1ccc(Nc2cc3nc4ccccc4n(-c4ccc(C)cc4)c-3c/c2=N\CCCNC2CCCCC2)cc1`, the Concentration in assay [1] came out at 0.5 µg/mL; in assay [2], 0.2 µg/mL; in assay [3] it was 0.2 µg/mL.
For the molecule `CC(C)CC/N=c1\cc2n(-c3ccccc3)c3ccccc3nc-2cc1Nc1ccccc1`, the Concentration in assay [1] was found to be 20 µg/mL; in assay [2] it was 2 µg/mL; in assay [3], 2 µg/mL.
Consider `CNCCC/N=c1\cc2n(-c3ccc(Cl)cc3)c3ccccc3nc-2cc1Nc1ccc(Cl)cc1`, for which the Concentration in assay [1] turned out to be 0.6 µg/mL; in assay [2], 0.2 µg/mL; in assay [3], 0.3 µg/mL.
The like results for `Clc1ccc(Nc2cc3nc4ccccc4n(-c4ccc(Cl)cc4)c-3c/c2=N\CCCN2CCCCC2)cc1` were, in that order, 2 µg/mL, 0.2 µg/mL and 0.3 µg/mL.
Take `NCCCCC/N=c1\cc2n(-c3ccc(Cl)cc3)c3ccccc3nc-2cc1Nc1ccc(Cl)cc1`: the figures for the Concentration in assay [1], in assay [2] and in assay [3] were 0.5 µg/mL, 0.2 µg/mL and 0.3 µg/mL, respectively.
On to `c1ccc(Nc2cc3nc4ccccc4n(-c4ccccc4)c-3c/c2=N\CCCNC2CCCCC2)cc1`, for which the Concentration in assay [1] is 0.6 µg/mL; in assay [2], 0.2 µg/mL; in assay [3], 0.2 µg/mL.
In the case of `CC(C)C(C)/N=c1\cc2n(-c3ccc(Cl)cc3)c3ccccc3nc-2cc1Nc1ccc(Cl)cc1` (stereo not drawn), the figures for the Concentration in assay [1], in assay [2] and in assay [3] were 30 µg/mL, 3 µg/mL and 4 µg/mL, respectively.
As for `CCN(CC)CC/N=c1\cc2n(-c3ccccc3)c3ccccc3nc-2cc1Nc1ccccc1`, the Concentration in assay [1] is 6 µg/mL; in assay [2], 0.6 µg/mL; in assay [3], 0.8 µg/mL.
Taken in the same sequence, the figures for `CC1(C)CC(/N=c2\cc3n(-c4ccc(Cl)cc4)c4ccccc4nc-3cc2Nc2ccc(Cl)cc2)CC(C)(C)N1` were 2 µg/mL, 0.2 µg/mL and 0.5 µg/mL.
With `CC(CN(C)C)/N=c1\cc2n(-c3ccc(Cl)cc3)c3ccccc3nc-2cc1Nc1ccc(Cl)cc1` (stereo not drawn), the Concentration is 16 µg/mL in assay [1], 0.8 µg/mL in assay [2] and 1.2 µg/mL in assay [3].
Taken in the same sequence, the figures for `Cc1ccc(Nc2cc3nc4ccccc4n(-c4ccc(C)cc4)c-3c/c2=N\CC2CCNCC2)cc1` were 0.4 µg/mL, 0.2 µg/mL and 0.3 µg/mL.
Regarding `CCN(CC)CCCC(C)/N=c1\cc2n(-c3ccc(Cl)cc3)c3ccccc3nc-2cc1Nc1ccc(Cl)cc1` (stereo not drawn), the values for the Concentration in assay [1], in assay [2] and in assay [3] were 2 µg/mL, 0.2 µg/mL and 0.2 µg/mL, respectively.
Consider `CC(C)C/N=c1\cc2n(-c3ccccc3)c3ccc(Cl)cc3nc-2cc1Nc1ccccc1`, for which the Concentration in assay [1] was found to be 100 µg/mL; in assay [2] it was 2 µg/mL; in assay [3] it was 3 µg/mL.
Taken in the same sequence, the figures for `Clc1ccc(Nc2cc3nc4ccccc4n(-c4ccc(Cl)cc4)c-3c/c2=N\C2CCCC2)cc1` were 20 µg/mL, 3 µg/mL and 3 µg/mL.
In the case of `CC(C)C/N=c1\cc2n(-c3ccc(Cl)cc3)c3ccccc3nc-2cc1Nc1ccc(Cl)cc1`, the values for the Concentration in assay [1], in assay [2] and in assay [3] were 100 µg/mL, 4 µg/mL and 4 µg/mL, respectively.
With `c1ccc(Nc2cc3nc4ccccc4n(-c4ccccc4)c-3c/c2=N\C2CCCCC2)cc1`, the Concentration in assay [1] was 10 µg/mL; in assay [2], 3 µg/mL; in assay [3] it was 2 µg/mL.
For `CCN(CC)CCC/N=c1\cc2n(-c3ccc(Cl)cc3)c3ccccc3nc-2cc1Nc1ccc(Cl)cc1`, the results for the Concentration in assay [1], in assay [2] and in assay [3] were 1 µg/mL, 0.2 µg/mL and 0.2 µg/mL, respectively.
Take `CC(C/N=c1\cc2n(-c3ccccc3)c3ccccc3nc-2cc1Nc1ccccc1)N(C)C` (stereo not drawn): the Concentration in assay [1] was 4 µg/mL; in assay [2] it was 0.8 µg/mL; in assay [3] it was 1 µg/mL.
Taken in the same sequence, the figures for `CCN1CCCC(/N=c2\cc3n(-c4ccccc4)c4ccccc4nc-3cc2Nc2ccccc2)C1` (stereo not drawn) were 6 µg/mL, 0.4 µg/mL and 0.6 µg/mL.
Taken in the same sequence, the figures for `CC(C)C/N=c1\cc2n(-c3ccccc3)c3ccccc3nc-2cc1Nc1ccccc1` were 20 µg/mL, 2 µg/mL and 3 µg/mL.
Turning to `CC(C)CC/N=c1\cc2n(-c3ccc(Cl)cc3)c3ccccc3nc-2cc1Nc1ccc(Cl)cc1`, the Concentration in assay [1] is 80 µg/mL; in assay [2] it was 2 µg/mL; in assay [3] it was 3 µg/mL.
The like results for `CCC/N=c1\cc2n(-c3ccccc3)c3ccccc3nc-2cc1Nc1ccccc1` were, in that order, 20 µg/mL, 2 µg/mL and 3 µg/mL.
As to `OCC/N=c1\cc2n(-c3ccc(Cl)cc3)c3ccccc3nc-2cc1Nc1ccc(Cl)cc1`, the Concentration stood at 20 µg/mL in assay [1], 2 µg/mL in assay [2] and 2 µg/mL in assay [3].
As to `Clc1ccc(Nc2cc3nc4ccccc4n(-c4ccc(Cl)cc4)c-3c/c2=N\CCN2CCNCC2)cc1`, the Concentration in assay [1] worked out at 0.8 µg/mL; in assay [2], 0.2 µg/mL; in assay [3], 0.2 µg/mL.
For the molecule `NCCCC/N=c1\cc2n(-c3ccc(Cl)cc3)c3ccccc3nc-2cc1Nc1ccc(Cl)cc1`, the Concentration in assay [1] is 0.5 µg/mL; in assay [2], 0.2 µg/mL; in assay [3], 0.3 µg/mL.
On to `CCN1CCCC1C/N=c1\cc2n(-c3ccccc3)c3ccccc3nc-2cc1Nc1ccccc1` (stereo not drawn), for which the Concentration in assay [1] amounted to 6 µg/mL; in assay [2], 0.5 µg/mL; in assay [3] it was 0.4 µg/mL.
On to `CN1CCN(CCC/N=c2\cc3n(-c4ccc(Cl)cc4)c4ccccc4nc-3cc2Nc2ccc(Cl)cc2)CC1`, for which the Concentration in assay [1] turned out to be 1 µg/mL; in assay [2], 0.3 µg/mL; in assay [3], 0.3 µg/mL.
On to `CCC(CO)/N=c1\cc2n(-c3ccc(Cl)cc3)c3ccccc3nc-2cc1Nc1ccc(Cl)cc1` (stereo not drawn), for which the Concentration in assay [1] stood at 100 µg/mL; in assay [2], 2 µg/mL; in assay [3] it was 10 µg/mL.
Consider `CCN(CC)CC/N=c1\cc2n(-c3ccc(C)cc3)c3ccccc3nc-2cc1Nc1ccc(C)cc1`, for which the Concentration turned out to be 3 µg/mL in assay [1], 0.5 µg/mL in assay [2] and 0.5 µg/mL in assay [3].
Turning to `Clc1ccc(Nc2cc3nc4ccccc4n(-c4ccc(Cl)cc4)c-3c/c2=N\CCCN2CCCC2)cc1`, the results for the Concentration in assay [1], in assay [2] and in assay [3] were 0.8 µg/mL, 0.3 µg/mL and 0.3 µg/mL, respectively.
In the case of `c1ccc(Nc2cc3nc4ccccc4n(-c4ccccc4)c-3c/c2=N\CC2CCNCC2)cc1`, the Concentration was determined as 0.6 µg/mL in assay [1], 0.3 µg/mL in assay [2] and 0.3 µg/mL in assay [3].
Turning to `Clc1ccc(Nc2cc3nc4ccccc4n(-c4ccc(Cl)cc4)c-3c/c2=N\C2CCCCC2)cc1`, the Concentration was 20 µg/mL in assay [1], 2 µg/mL in assay [2] and 1 µg/mL in assay [3].
For the molecule `CCN(CC)CCCC(C)/N=c1\cc2n(-c3ccccc3)c3ccccc3nc-2cc1Nc1ccccc1` (stereo not drawn), the Concentration in assay [1] was determined as 2 µg/mL; in assay [2], 0.3 µg/mL; in assay [3] it was 0.4 µg/mL.
Regarding `CC1CCC(/N=c2\cc3n(-c4ccccc4)c4ccccc4nc-3cc2Nc2ccccc2)CC1` (stereo not drawn), the Concentration in assay [1] was found to be 100 µg/mL; in assay [2], 6 µg/mL; in assay [3], 8 µg/mL.
As for `c1ccc(Nc2cc3nc4ccccc4n(-c4ccccc4)c-3c/c2=N\C2CCCCCC2)cc1`, the values for the Concentration in assay [1], in assay [2] and in assay [3] were 20 µg/mL, 2 µg/mL and 2 µg/mL, respectively.
In the case of `c1ccc(Nc2cc3nc4ccccc4n(-c4ccccc4)c-3c/c2=N\C2CCCC2)cc1`, the Concentration in assay [1] turned out to be 100 µg/mL; in assay [2], 3 µg/mL; in assay [3], 3 µg/mL.
On to `CCOc1ccc(Nc2cc3nc4ccccc4n(-c4ccc(OCC)cc4)c-3c/c2=N\CCN(CC)CC)cc1`, for which the Concentration in assay [1] came out at 5 µg/mL; in assay [2], 1 µg/mL; in assay [3] it was 1 µg/mL.
With `OCCC/N=c1\cc2n(-c3ccccc3)c3ccccc3nc-2cc1Nc1ccccc1`, the Concentration is 20 µg/mL in assay [1], 4 µg/mL in assay [2] and 8 µg/mL in assay [3].
Taken in the same sequence, the figures for `N=c1cc2n(-c3ccc(Cl)cc3)c3ccccc3nc-2cc1Nc1ccc(Cl)cc1` were 40 µg/mL, 3 µg/mL and 3 µg/mL.
As for `OCC/N=c1\cc2n(-c3ccccc3)c3ccc(Cl)cc3nc-2cc1Nc1ccccc1`, the Concentration turned out to be 100 µg/mL in assay [1], 2 µg/mL in assay [2] and 4 µg/mL in assay [3].
On to `Clc1ccc2c(c1)nc1cc(Nc3ccccc3)/c(=N/CC3CCNCC3)cc-1n2-c1ccccc1`, for which the Concentration in assay [1] was 1 µg/mL; in assay [2], 0.2 µg/mL; in assay [3] it was 0.4 µg/mL.
The like results for `OCC/N=c1\cc2n(-c3ccccc3)c3ccccc3nc-2cc1Nc1ccccc1` were, in that order, 20 µg/mL, 3 µg/mL and 5 µg/mL.
Consider `CCNCCC/N=c1\cc2n(-c3ccc(Cl)cc3)c3ccccc3nc-2cc1Nc1ccc(Cl)cc1`, for which the Concentration came out at 1 µg/mL in assay [1], 0.2 µg/mL in assay [2] and 0.2 µg/mL in assay [3].
As for `c1ccc(Nc2cc3nc4ccccc4n(-c4ccccc4)c-3c/c2=N\CC2CCCCC2)cc1`, the Concentration in assay [1] is 100 µg/mL; in assay [2], 2 µg/mL; in assay [3] it was 2 µg/mL.
As to `C/N=c1\cc2n(-c3ccc(Cl)cc3)c3ccccc3nc-2cc1Nc1ccc(Cl)cc1`, the Concentration was determined as 100 µg/mL in assay [1], 2 µg/mL in assay [2] and 2 µg/mL in assay [3].
Turning to `Clc1ccc(Nc2cc3nc4ccccc4n(-c4ccc(Cl)cc4)c-3c/c2=N\CCCNC2CCCCC2)cc1`, the Concentration in assay [1] was found to be 1 µg/mL; in assay [2] it was 0.2 µg/mL; in assay [3], 0.2 µg/mL.
